Data set [1] in a line: Protonation constants by potentiometric or spectrophotometric titration. The format is physicochemical. The conditions noted are these: aqueous solution, 25°C, 0.1 M KCl; concentration constants based on p[H]. The method, boiled down:
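The glass electrode was calibrated by titrating 5 mM HCl in 0.1 M KCl with standardized 0.1 M KOH (25°C, Gran's method); constants are on p[H], not activity. Ligand (1 or 5 mM, 0.1 M KCl, 25°C; basic sites pre-protonated with ≥1 equiv HCl where needed) was titrated stepwise with 0.1 M KOH and fitted by non-linear least squares. Values are from three independent titrations as standard deviation of the mean. Adding 0.11 gives mixed-mode constants.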

A short description of data set [2]: Aqueous solubility of neutral ligand. The format is physicochemical.
A short description of data set [3]: Cu. The format is binding. The conditions noted are these: for pCu = −log [Cu(I)aq]: 10 μM ligand and 1 μM Cu(I), pH 7.0, I = 0.1; for logβ2’ (apparent, 2:1 Cu(I) complex): pH 7.0 (0.1 M KClO4); for logβ2 of the 2:1 Cu(I) complex: recommended cumulative average, aqueous solution 25°C.
The conditions of data set [4]: cited from earlier work.
A short description of data set [5]: Cyclic voltammetry of the ligand-bound Cu. In kind it is physicochemical. The conditions noted are these: pH 5.0, 10 mM PIPBS, 0.1 M KClO4, Cu(II/I) complex. The method, boiled down:
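Cyclic voltammetry was run under argon in 10 mM PIPBS pH 5 with 0.1 M KClO4 electrolyte. Half-wave potentials were referenced to ferrocenium (0.40 vs. SHE) or ferroin.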

The conditions of data set [6]: cited from earlier work. The source holds these as a separate data set.
Data set [7] can be described thus: Cu. To be noted: 1:1 Cu(II) complex, aqueous solution, 25°C, I = 0.1. The format is binding.
The conditions of data set [8]: 1:1 Cu(II) complex, Damu et al.; cited from earlier work.
[9] abbreviates: spectrophotometric competition titration with MCL-1.

SMILES strings stand for the structures. Where “and” joins values, the source holds several entries; their conditions need not be identical. Equal entries are not always repeated. Where two headings read alike, the source gives them in different places. Marks after values point to notes of the source that are not given here.

For `O=C(O)c1cc(-c2cc(C(=O)O)c3ccccc3n2)nc2ccccc12` [BCA, 2,2′-bicinchoninic acid], in data set [1], the logKH1 is 3.80(2). In data set [2], the “solubility in aqueous solution” value is reported as “not soluble at millimolar concentrations”. In addition, in “Cu [3]”, the “pCu = −log [Cu(I)aq]” value is 13.5; the “logβ2’ (apparent, 2:1 Cu(I) complex)” value was 17.7 ^e; the “logβ2 of the 2:1 Cu(I) complex” value was 17.66(3) ^d. In addition, the “logβ2 Cu(I)” value in the data set “Cu [3]” (competition titration with PEMEA) is listed as 17.63±0.05. Besides, the “logβ2 Cu(I)” value in the data set “Cu [3]” (setting [9]) is listed as 17.67±0.03. Also, in data set [4] (0.2 M ionic strength), the protonation constant is 3.74±0.04.
Regarding `Cc1cc(-c2ccc(S(=O)(=O)O)cc2)c2ccc3c(-c4ccc(S(=O)(=O)O)cc4)cc(C)nc3c2n1` [BCS, bathocuproine disulfonate], the “E^f vs. SHE (half-wave potential)” value in data set [5] is 0.626 V and 0.626(1) V. The “logβ2 Cu(I)” value in data set [6] (previously reported) was 19.9; in the data set “Cu [3]” (from half-wave potential and Cu(II) logβ2 via Equation (1)), 20.81±0.08; in the data set “Cu [3]” (setting [9]), 20.80±0.03. The logKH1 in data set [1] was 5.70(2). In addition, in “Cu [3]”, the “pCu = −log [Cu(I)aq]” value is on record as 16.6. For the same molecule, in “Cu [3]”, the “logβ2’ (apparent, 2:1 Cu(I) complex)” value is 20.8 ^e. Besides, in the data set “Cu [3]”, the “logβ2 of the 2:1 Cu(I) complex” value is given as 20.81(2) ^d. In data set [4] (previously reported), the protonation constant is given as 5.7.
As to `OCCN(CCO)Cc1ccccn1` [DHEAMP, N,N-bis(2-hydroxyethyl)-N-(2-pyridylmethyl)amine], the “log KCu(II)L” value in “Cu [7]” came out at 9.21±0.02. In addition, in data set [4] (lit.), the protonation constant is reported as 6.92±0.01. Further, in data set [8], the “logKCu(II)L” value was 9.2±0.1.
For `CCSCCN(CCSCC)CCSCC` [TEMEA], the values for the protonation constant in data set [4] (aqueous solution) and in data set [4] (extrapolated from data acquired in 80% water-methanol) were 8.32 and 7.1, respectively.
For the molecule `CSCCN(CCSC)CCSC` [TMMEA, tris(2-methylthioethyl)amine], in data set [4] (aqueous solution), the protonation constant is listed as 8.36.
Regarding `C1CSCCCSCCCSCCCSC1` [[16]aneS4], the “logKCu(I)L” value in data set [6] is given as 12.0.
For the molecule `CC#N` [acetonitrile], in data set [6] (kinetic method), the “logβ1 Cu(I)” value is 2.63, the “logβ2 Cu(I)” value is on record as 4.02 and the “logβ3 Cu(I)” value is recorded as 4.29.

The record behind these values is article PMC3983694 (Journal of the American Chemical Society, 2013).
